Among the data in ChEMBL document CHEMBL1782022, “Potent macrocyclic inhibitors of insulin-regulated aminopeptidase (IRAP) by olefin ring-closing metathesis” (J Med Chem, 2011) are Ki values, retold here.

A word on the Ki: it is a measure of affinity in units of concentration, obtained from inhibition or displacement.

Experiment [1] is described as follows: Displacement of [3H]AL-11 from IRAP of CHO-K1 cell membrane preincubated for 40 mins in presence of 30 mM EDTA and 600 uM 1,10-Phenantrone after 30 mins by scintillation counting. The class given is cell membranes, Cricetulus griseus. An outline of the steps:
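Chelators EDTA (5 mM final) and 1,10-phenanthroline (100 μM final) were present both in the 40 min, 37 °C preincubation of CHO-K1 membranes (4 × 10⁵ cells, 50 mM Tris-HCl pH 7.4) with compound (10⁻⁹–10⁻⁵ M) and during the binding step. Binding was 30 min at 37 °C with 3 nM [³H]AL-11, with unlabeled Ang IV for nonspecific binding. Read-out was GF/B filtration and β-counting, ≥2 experiments in duplicate. IC50 came from nonlinear regression and Ki via Cheng–Prusoff.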
Background: Loss of bound radioactivity is the signal in a displacement assay; it reports binding, not function.

The nature of experiment [2]: Displacement of [3H]AL-11 from IRAP of CHO-K1 cell membrane after 30 mins by scintillation counting in presence of 30 mM EDTA and 600 uM 1,10-Phenantrone. It is filed as cell membranes, Cricetulus griseus. The method in brief: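 CHO-K1 membranes with endogenous IRAP (4 × 10⁵ cells) in 50 mM Tris-HCl pH 7.4 buffer were preincubated 40 min at 37 °C with compound (10⁻⁹–10⁻⁵ M final) without chelators. [³H]AL-11 (3 nM final) was then added with EDTA/1,10-Phe (final 5 mM/100 μM) for 30 min at 37 °C. Unlabeled Ang IV defined nonspecific binding. Bound radioactivity was collected on BSA-soaked GF/B filters and β-counted. Runs were ≥2× in duplicate. IC50 came from nonlinear regression and Ki from Cheng–Prusoff using the [³H]AL-11 KD.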

For experiment [3], the target named is Aminopeptidase N (Homo sapiens, UniProt P15144). Briefly: Inhibition of catalytic activity of recombinant human AP-N transfected in human HEK-293 cells assessed as cleavage of substrate L-leucine-p-nitroanilide to L-leucine and p-nitroaniline measured every 5 mins for 10 to 50 mins by spectrophotometric analysis. The class given is cell-based, HEK293.
Aminopeptidase N, sequence (P15144 whole entry): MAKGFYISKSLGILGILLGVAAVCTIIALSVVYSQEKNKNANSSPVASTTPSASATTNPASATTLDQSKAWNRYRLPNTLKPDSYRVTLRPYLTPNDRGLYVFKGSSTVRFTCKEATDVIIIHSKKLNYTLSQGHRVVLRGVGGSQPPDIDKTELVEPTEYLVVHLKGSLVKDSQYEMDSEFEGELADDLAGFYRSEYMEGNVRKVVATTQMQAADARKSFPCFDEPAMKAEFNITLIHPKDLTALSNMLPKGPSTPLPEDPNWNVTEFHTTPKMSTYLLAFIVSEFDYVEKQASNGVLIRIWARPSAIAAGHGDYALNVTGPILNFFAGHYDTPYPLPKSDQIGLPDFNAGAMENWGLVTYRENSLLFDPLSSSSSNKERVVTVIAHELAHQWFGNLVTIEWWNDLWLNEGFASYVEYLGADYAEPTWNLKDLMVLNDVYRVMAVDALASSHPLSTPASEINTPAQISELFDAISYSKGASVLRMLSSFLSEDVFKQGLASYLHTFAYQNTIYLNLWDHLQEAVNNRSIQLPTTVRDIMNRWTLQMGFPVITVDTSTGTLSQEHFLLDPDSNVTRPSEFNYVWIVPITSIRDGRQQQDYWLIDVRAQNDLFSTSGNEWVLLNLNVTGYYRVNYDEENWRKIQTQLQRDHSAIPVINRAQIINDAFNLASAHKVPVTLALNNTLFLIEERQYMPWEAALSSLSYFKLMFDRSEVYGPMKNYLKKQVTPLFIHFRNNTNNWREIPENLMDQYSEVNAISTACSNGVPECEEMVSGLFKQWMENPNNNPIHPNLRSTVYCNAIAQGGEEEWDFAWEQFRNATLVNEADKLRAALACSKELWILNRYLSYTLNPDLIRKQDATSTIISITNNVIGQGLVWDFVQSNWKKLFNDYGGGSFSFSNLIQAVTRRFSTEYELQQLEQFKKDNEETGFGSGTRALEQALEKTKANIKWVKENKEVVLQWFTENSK

For the molecule `N[C@H]1CC/C=C/CC[C@@H](C(=O)NCc2ccccc2)NC(=O)[C@H](Cc2ccccc2)NC1=O`, the Ki in experiment [1] is 3520 nM; in experiment [2], 719 nM. As for `CN1C(=O)[C@@H](N)CCC/C=C/CC[C@@H](C(=O)NCc2ccccc2)NC(=O)[C@@H]1Cc1ccc(O)cc1`, the Ki in experiment [3] was greater than 100000 nM. Take `N[C@H]1CCCC/C=C/C[C@@H](C(=O)NCc2ccccc2CC(=O)O)NC(=O)[C@H](Cc2ccc(O)cc2)NC1=O`: the Ki in experiment [1] was determined as 133 nM; in experiment [2] it was 46.8 nM. Turning to `N[C@H]1CC/C=C\CC[C@@H](C(=O)NCc2ccccc2CC(=O)O)NC(=O)[C@H](Cc2ccc(O)cc2)NC1=O`, the results for the Ki in experiment [1] and in experiment [2] were 568 nM and 24.8 nM, respectively. On to `CN1C(=O)[C@@H](N)CCC/C=C\CC[C@@H](C(=O)NCc2ccccc2)NC(=O)[C@@H]1Cc1ccc(O)cc1`, for which the inhibition constant Ki in experiment [3] is greater than 100000 nM. For the molecule `N[C@H]1CC/C=C/CC[C@@H](C(=O)NCc2ccccc2CC(=O)O)NC(=O)[C@H](Cc2ccc(O)cc2)NC1=O`, the Ki is 450 nM in experiment [1] and 36.8 nM in experiment [2].

Take `N[C@H]1CC/C=C/CC[C@@H](C(=O)NCc2ccccc2CC(=O)O)NC(=O)C[C@H](Cc2ccc(O)cc2)NC1=O`: the Ki came out at 74.2 nM in experiment [1] and 9.8 nM in experiment [2]. The corresponding values for `N[C@H]1CCCCCCC[C@@H](C(=O)NCc2ccccc2CC(=O)O)NC(=O)[C@H](Cc2ccc(O)cc2)NC1=O` are 517 nM and 12.5 nM. On to `CN1C(=O)[C@@H](N)CCCC/C=C/C[C@@H](C(=O)NCc2ccccc2)NC(=O)[C@@H]1Cc1ccc(O)cc1`, for which the Ki in experiment [3] was greater than 100000 nM. `N[C@H]1CC/C=C\CC[C@@H](C(=O)NCc2ccccc2)NC(=O)[C@H](Cc2ccccc2)NC1=O`: the Ki is 3470 nM in experiment [1] and 287 nM in experiment [2]. The corresponding values for `N[C@H]1CCCCCC[C@@H](C(=O)NCc2ccccc2CC(=O)O)NC(=O)[C@H](Cc2ccc(O)cc2)NC1=O` are 631 nM and 28.9 nM. Consider `CN1C(=O)[C@@H](N)CCCC/C=C\C[C@@H](C(=O)NCc2ccccc2)NC(=O)[C@@H]1Cc1ccc(O)cc1`, for which, in experiment [3], the Ki is greater than 100000 nM.
